Reference: ChEMBL document CHEMBL1138815, “Synthesis, structure-activity relationships, and in vivo properties of 3,4-dihydro-1H-pyrido[2,3-b]pyrazin-2-ones as corticotropin-releasing factor-1 receptor antagonists” (J Med Chem, 2004)

Key:
[1] = biological target: T1, Corticotropin-releasing factor receptor 1 (Rattus norvegicus, UniProt P35353); test: (§1) Inhibition of [125I]ovine-CRF binding to corticotropin releasing factor receptor 1
T1 sequence (P35353 whole entry): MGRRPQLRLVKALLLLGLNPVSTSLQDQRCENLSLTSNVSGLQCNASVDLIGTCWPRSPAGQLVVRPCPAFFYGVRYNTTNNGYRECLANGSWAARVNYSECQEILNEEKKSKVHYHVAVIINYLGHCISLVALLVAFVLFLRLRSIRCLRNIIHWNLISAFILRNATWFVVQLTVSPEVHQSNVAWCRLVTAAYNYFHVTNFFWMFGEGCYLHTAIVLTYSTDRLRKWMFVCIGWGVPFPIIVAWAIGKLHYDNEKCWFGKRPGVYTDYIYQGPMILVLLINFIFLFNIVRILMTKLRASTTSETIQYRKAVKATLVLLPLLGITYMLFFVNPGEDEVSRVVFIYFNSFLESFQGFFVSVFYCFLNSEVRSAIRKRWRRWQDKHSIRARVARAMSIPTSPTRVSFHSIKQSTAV
How it was run: (§2)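 CRF1 source is rat frontal cortex membranes (25 µg/well), washed by homogenization and 32000g spins. Incubated with 150 pM [125I]ovine-CRF for 2 h at 21 °C in 50 mM Hepes pH 7.0 with MgCl2, EGTA, protease inhibitors, Triton X-100, bacitracin and ovalbumin. Separated by filtration on PEI-treated GF/B filters and gamma counted. Nonspecific binding defined with 1 µM DMP696.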

[2] = Clearance in Beagle dogs; type: ADME, organism-based, Canis lupus familiaris; settings: dog, in vivo
How it was run: (§3)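 Beagle dogs dosed iv at 1.0 mg/kg (n = 2) in propylene glycol:water:N,N-dimethylacetamide 80:10:10, or po at 5.0 mg/kg (n = 2) in Labrafil:ethanol:Tween 80 85:10:5. Blood drawn by jugular venipuncture at 0–24 h (iv from 0.1 h, po from 0.5 h). Plasma stored at -20 °C, levels measured by LC/MS/MS.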

[3] = Volume of distribution in Beagle dogs; type: ADME, organism-based, Canis lupus familiaris; settings: dog, in vivo; how it was run: as §3
[4] = Mean free plasma concentration was determined in the defensive withdrawal model of rats after oral administration; Dose 1 mg/kg; type: ADME, organism-based; design: dose 1 mg/kg, route oral; settings: rat, in vivo
[5] = Mean free plasma concentration was determined in the defensive withdrawal model of rats after oral administration; Dose 10 mg/kg; type: ADME, organism-based; design: dose 10 mg/kg, route oral; settings: rat, in vivo
[6] = Mean total plasma concentration was determined in the defensive withdrawal model of rats after oral administration; Dose 1 mg/kg; type: ADME, organism-based; design: dose 1 mg/kg, route oral; settings: rat, in vivo, read-out: Mean total plasma concentration
[7] = Mean total plasma concentration was determined in the defensive withdrawal model of rats after oral administration; Dose 3 mg/kg; type: ADME, organism-based; design: dose 3 mg/kg, route oral; settings: rat, in vivo, read-out: Mean total plasma concentration
[8] = Mean total plasma concentration was determined in the defensive withdrawal model of rats after oral administration; Dose 10 mg/kg; type: ADME, organism-based; design: dose 10 mg/kg, route oral; settings: rat, in vivo, read-out: Mean total plasma concentration
[9] = biological target: T2, Corticotropin-releasing factor receptor 1 (Rattus norvegicus) (UniProt P35353); test: Percent occupancy of corticotropin releasing factor receptor 1 in defensive withdrawal model in rats after oral administration; Dose 1 mg/kg; type: functional, organism-based; design: dose 1 mg/kg; settings: at 1 mg/kg
T2 sequence (whole entry): T1 sequence (P35353 whole entry)
How it was run: (§4)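 After oral dosing at 1, 3 or 10 mg/kg in the defensive withdrawal rats, CRF1 occupancy in parietal cortex measured by ex vivo autoradiography; n = 5.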

[10] = biological target: T2, Corticotropin-releasing factor receptor 1 (Rattus norvegicus); test: Percent occupancy of corticotropin releasing factor receptor 1 in defensive withdrawal model in rats after oral administration; Dose 3 mg/kg; type: organism-based; design: dose 3 mg/kg; settings: at 3 mg/kg; how it was run: as §4
[11] = biological target: T2, Corticotropin-releasing factor receptor 1 (Rattus norvegicus); test: Percent occupancy of corticotropin releasing factor receptor 1 in defensive withdrawal model in rats after oral administration; Dose 10 mg/kg; type: organism-based; design: dose 10 mg/kg; settings: at 10 mg/kg; how it was run: as §4
[12] = biological target: T3, Adenosine receptor A3 (Homo sapiens) (UniProt P0DMS8); test: Inhibition of Adenosine A3 receptor at 10 uM
T3 sequence (whole entry): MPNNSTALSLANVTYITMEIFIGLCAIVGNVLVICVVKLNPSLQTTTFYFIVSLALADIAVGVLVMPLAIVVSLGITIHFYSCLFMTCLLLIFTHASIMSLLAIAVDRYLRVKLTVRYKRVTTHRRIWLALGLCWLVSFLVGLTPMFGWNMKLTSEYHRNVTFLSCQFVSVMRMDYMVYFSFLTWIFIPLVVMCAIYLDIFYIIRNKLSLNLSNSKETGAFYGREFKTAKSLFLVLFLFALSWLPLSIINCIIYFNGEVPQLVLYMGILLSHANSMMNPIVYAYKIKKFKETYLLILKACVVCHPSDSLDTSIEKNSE

[13] = biological target: Cannabinoid receptor 1 (Homo sapiens) (UniProt P21554); test: Inhibition of Cannabinoid receptor 1 at 10 uM
[14] = biological target: Corticotropin releasing factor receptor (Rattus norvegicus, UniProt P47866+P35353); test: Inhibition of corticotropin releasing factor-induced ACTH release from rat pituitary cells; type: functional, cell-based; settings: pituitary gland cell
How it was run: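 Cultured rat pituitary cells stimulated with 0.3 nM CRF, with inhibition of ACTH release measured across a concentration range to give IC50; n = 3.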

[15] = Bioavailability in Beagle dogs; type: ADME, organism-based, Canis lupus familiaris; settings: dog, in vivo, read-out: Bioavailabiility; how it was run: as §3
[16] = Half life in Beagle dogs; type: ADME, Canis lupus familiaris; settings: dog, in vivo; how it was run: as §3
[17] = Mean free plasma concentration was determined in the defensive withdrawal model of rats after oral administration; Dose 3 mg/kg; type: ADME, organism-based; design: dose 3 mg/kg, route oral; settings: rat, in vivo
[18] = biological target: Vasopressin V1 receptor (Homo sapiens) (UniProt P37288+P47901); test: Inhibition of Vasopressin V1 receptor at 10 uM; type: protein assay
[19] = test system: Rattus norvegicus; test: Percent decrease in exit latency was determined in the defensive withdrawal model of rats after oral administration; Dose 3 mg/kg; type: functional
How it was run: (§5)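 Male Sprague–Dawley rats (180–300 g) dosed po at 1, 3 or 10 mg/kg in 0.25% methocel suspension, 1 h before testing. Each rat placed in a darkened chamber inside a brightly lit open field; latency to emerge timed. Result expressed as % decrease versus vehicle, n = 8 per dose.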

[20] = test system: Rattus norvegicus; test: Percent decrease in exit latency was determined in the defensive withdrawal model of rats after oral administration; Dose 10 mg/kg; type: functional; how it was run: as §5
[21] = test system: Rattus norvegicus; test: Percent decrease in exit latency was determined in the defensive withdrawal model of rats after oral administration; Dose 1 mg/kg; type: functional; how it was run: as §5
[22] = biological target: T4, Corticotropin-releasing factor receptor 1 (Homo sapiens, UniProt P34998); test: as §1; how it was run: as §2
T4 sequence (P34998 whole entry): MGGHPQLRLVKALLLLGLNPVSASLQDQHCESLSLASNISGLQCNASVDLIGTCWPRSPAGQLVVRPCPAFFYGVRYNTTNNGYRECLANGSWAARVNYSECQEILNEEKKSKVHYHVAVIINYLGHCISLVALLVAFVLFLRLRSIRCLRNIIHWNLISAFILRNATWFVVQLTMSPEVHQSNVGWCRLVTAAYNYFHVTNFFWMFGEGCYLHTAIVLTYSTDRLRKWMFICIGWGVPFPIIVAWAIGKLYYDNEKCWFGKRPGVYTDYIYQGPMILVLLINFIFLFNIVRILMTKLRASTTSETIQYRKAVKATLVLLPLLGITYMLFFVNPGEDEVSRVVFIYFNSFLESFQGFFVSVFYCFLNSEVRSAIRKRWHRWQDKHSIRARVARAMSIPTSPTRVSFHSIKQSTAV

Cannabinoid receptor 1 (Homo sapiens), sequence (P21554 whole entry): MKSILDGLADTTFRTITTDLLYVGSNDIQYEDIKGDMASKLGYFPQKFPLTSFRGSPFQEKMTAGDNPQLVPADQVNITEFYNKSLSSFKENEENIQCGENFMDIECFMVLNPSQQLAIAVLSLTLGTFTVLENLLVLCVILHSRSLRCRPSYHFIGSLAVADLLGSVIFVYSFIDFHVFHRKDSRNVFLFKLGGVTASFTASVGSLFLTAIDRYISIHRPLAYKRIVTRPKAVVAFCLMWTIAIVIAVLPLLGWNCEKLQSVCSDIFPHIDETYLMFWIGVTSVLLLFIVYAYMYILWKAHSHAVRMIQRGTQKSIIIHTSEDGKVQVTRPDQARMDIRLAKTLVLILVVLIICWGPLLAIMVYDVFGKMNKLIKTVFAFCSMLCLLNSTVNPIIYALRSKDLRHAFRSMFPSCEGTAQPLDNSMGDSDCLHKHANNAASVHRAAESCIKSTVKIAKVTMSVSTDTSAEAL
Vasopressin V1 receptor (Homo sapiens), sequence (P37288 whole entry, looked up): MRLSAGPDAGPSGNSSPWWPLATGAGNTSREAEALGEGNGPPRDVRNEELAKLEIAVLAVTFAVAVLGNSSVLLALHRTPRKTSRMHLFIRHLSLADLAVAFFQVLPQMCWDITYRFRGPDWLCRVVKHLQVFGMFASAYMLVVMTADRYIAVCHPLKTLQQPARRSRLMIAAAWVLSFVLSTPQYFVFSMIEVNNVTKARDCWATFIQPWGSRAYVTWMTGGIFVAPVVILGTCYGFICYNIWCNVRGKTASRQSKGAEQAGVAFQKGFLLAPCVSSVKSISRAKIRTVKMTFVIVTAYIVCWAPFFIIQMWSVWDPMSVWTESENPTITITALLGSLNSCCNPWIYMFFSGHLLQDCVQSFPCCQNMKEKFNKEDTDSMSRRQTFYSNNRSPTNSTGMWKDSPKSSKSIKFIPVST
Vasopressin V1 receptor (Homo sapiens), sequence (P47901 whole entry, looked up): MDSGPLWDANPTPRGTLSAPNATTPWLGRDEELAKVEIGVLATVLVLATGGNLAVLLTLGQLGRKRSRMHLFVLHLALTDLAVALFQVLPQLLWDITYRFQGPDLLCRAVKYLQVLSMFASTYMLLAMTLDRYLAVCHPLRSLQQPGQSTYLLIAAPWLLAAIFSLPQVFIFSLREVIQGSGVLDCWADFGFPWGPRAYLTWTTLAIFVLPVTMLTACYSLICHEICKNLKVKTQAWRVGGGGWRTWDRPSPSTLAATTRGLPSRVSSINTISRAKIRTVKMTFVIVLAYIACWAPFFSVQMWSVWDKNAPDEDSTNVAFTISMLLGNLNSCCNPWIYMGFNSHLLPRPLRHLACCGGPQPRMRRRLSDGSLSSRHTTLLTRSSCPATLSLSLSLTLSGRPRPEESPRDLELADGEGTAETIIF

IC50 [1] [nM] | SMILES | further results
305 | CCN(CCCS(C)(=O)=O)c1cc(C)nc2c1NC(=O)CN2c1ccc(C(C)C)cc1Br | –
7.1 | CCCCN(CC)c1cc(C)nc2c1NC(=O)CN2c1ccccc1Br | –
> 1000 | CCNc1cc(C)nc2c1NC(=O)CN2c1ccc(OC)cc1Cl | –
0.82 | CCCCN(CC)c1cc(C)nc2c1NC(=O)CN2c1ccc(OC)nc1OC | Clearance [2]: 27.8 mL/min/kg; Volume of distribution [3]: 40.6 L/kg; Mean free plasma concentration [4]: 0.05 nM; Mean free plasma concentration [5]: 1.02 nM; concentration [6]: 3.1 nM; concentration [7]: 21.7 nM; concentration [8]: 61.5 nM; Occupancy [9]: 17%; Occupancy [10]: 23%; Occupancy [11]: 59%; inhibition [12]: 49%; inhibition [13]: 53%; IC50 [14]: 38.7 nM; bioavailability [15]: 24%; T1/2 [16]: 27.6 h; Mean free plasma concentration [17]: 0.36 nM; inhibition [18]: 47%; Decrease in exit latency [19]: 14%; Decrease in exit latency [20]: 81%; Decrease in exit latency [21]: 0%
198 | CCC(CC)Nc1cc(C)nc2c1NC(=O)CN2c1ccc(Cl)cc1Cl | –
0.91 | CCCCN(CC)c1cc(C)nc2c1NC(=O)CN2c1ccc(C(C)C)cc1Cl | –
0.5 | CCCCN(CC)c1cc(C)nc2c1NC(=O)CN2c1cc(F)c(OC)cc1Cl | –
18 | COCCN(CCOC)c1cc(C)nc2c1NC(=O)CN2c1ccc(C(C)C)cc1Cl | –
1.8 | CCCN(CC1CCC1)c1cc(C)nc2c1NC(=O)CN2c1ccc(C#N)cc1Cl | –
1.5 | CCN(c1cc(C)nc2c1NC(=O)CN2c1cc(F)c(OC)cc1Cl)C(C)C | –
0.3 | CCCCN(CC)c1cc(C)nc2c1NC(=O)CN2c1ccc(OC)cc1Cl | –
0.49 | CCCCN(CC)c1cc(C)nc2c1NC(=O)CN2c1ccc(Cl)cc1Cl | –
4.2 | CCCCN(CC)c1cc(C)nc2c1NC(=O)CN2c1ccc(OC)nc1C | –
3.3 | CCCCN(CC)c1cc(C)nc2c1NC(=O)CN2c1c(Cl)cc(C#N)cc1Cl | –
126 | Cc1cc(N2CCOCC2)c2c(n1)N(c1ccc(C(C)C)cc1Br)CC(=O)N2 | –
10 | CCCCN(CC)c1cc(C)nc2c1NC(=O)CN2c1ccc(Cl)cc1C#N | –
0.92 | CCCCN(CC)c1cc(C)nc2c1NC(=O)CN2c1ccc(OC)cc1C | –
92 | CCN(CCCC#N)c1cc(C)nc2c1NC(=O)CN2c1ccc(OC)cc1C | –
49 | CCCCN(CC)c1cc(C)nc2c1NC(=O)CN2c1ccc(C(C)C)cc1 | –
> 1000 | CCCCNc1cc(C)nc2c1NC(=O)CN2c1ccc(OC)cc1Cl | –
4.1 | CCN(CC1CCCO1)c1cc(C)nc2c1NC(=O)CN2c1ccc(C(C)C)cc1Br (stereo unspecified) | –
2.2 | CCCCN(CC)c1cc(C)nc2c1NC(=O)CN2c1ccc(C#N)cc1Cl | –
0.7 | CCCCN(CC)c1cc(C)nc2c1NC(=O)CN2c1ccc(C(C)C)cc1Br | –
2.6 | CCCN(CCOC)c1cc(C)nc2c1NC(=O)CN2c1ccc(C(C)C)cc1Cl | –
1.2 | CCCN(CCC)c1cc(C)nc2c1NC(=O)CN2c1ccc(C#N)cc1Cl | –
– | CCCCN(CC)c1cc(C)nc(N(CC)c2ccc(C(C)C)cc2Br)n1 | Ki [22]: 18 nM
